Reference: ChEMBL document CHEMBL1132418, “Structure-immunosuppressive activity relationships of new analogues of 15-deoxyspergualin. 1. Structural modifications of the hydroxyglycine moiety” (1999)

Legend:
Type in all cases: functional
Mus musculus [1] = assay: In vivo immunosuppressive activity in mouse GVHD (graft-versus-host disease) model and the mean survival days evaluated (dose of 3 mg/kg)
How it was run: (§1)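 Mouse GVHD model. Compounds were dissolved in aqueous solution and given i.p. on days 1 to 10 (day 6 omitted), first at 3 mg/kg/day and then at 1 mg/kg/day. Survival was followed to day 60 after cell injection and reported as mean survival in days ± deviation.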

Mus musculus [2] = assay: In vivo immunosuppressive activity at a dose of 1 mg/kg in mouse GVHD (graft-versus-host disease) model and the mean survival days evaluated.; how it was run: as §1
Rattus norvegicus [3] = assay: Compound (6 mg/kg) is evaluated for prevention of graft rejection after heart allotransplantation in the Dark Agouti to Lewis rat combination.
How it was run: (§2)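 Dark Agouti donor hearts transplanted into Lewis rat recipients (fully histoincompatible; high-responder recipient). Compounds given daily i.p. at 6 mg/kg/day for 10 days, starting 1 day after surgery. Graft survival recorded for each animal in days and reported as mean ± SD, with a statistical comparison against controls.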

Rattus norvegicus [4] = organism: Rattus norvegicus; assay: Compound is evaluated for prevention of graft rejection after heart allotransplantation in the dark agouti Lewis rat combination.; how it was run: as §2

Row | SMILES | Mean survival (Mus musculus [1]) [days] | further results
1 | CN(CCCCNCCCN)C(=O)CC(=O)NCCCCCCN=C(N)N | 12 | 
2 | NCCCNCCCCNS(=O)(=O)CC(=O)NCCCCCCN=C(N)N | 15 | 
3 | NCCCNCCCCNC(=O)/C=C\C(=O)NCCCCCCN=C(N)N | 17 | 
4 | NCCCNCCCCOC(=O)NCNC(=O)CCCCCCN=C(N)N | 58 | Mean survival (Mus musculus [2]): 32 days
5 | COC(OC)(C(=O)NCCCCCCN=C(N)N)C(=O)NCCCCNCCCN | 12 | 
6 | CN(CCCCNCCCN)C(=O)OCC(=O)NCCCCCCN=C(N)N | 15 | 
7 | N=C(N)NCCCCCCC(=O)NC(O)C(=O)NCCCCNCCCN (configuration not stated) [GUSPERIMUS] | 57 | Mean survival (Rattus norvegicus [3]): 38 days; Mean survival (Mus musculus [2]): 38 days
8 | CN(CCCCCCN=C(N)N)C(=O)CC(=O)NCCCCNCCCN | 14 | 
9 | NCCCNCCCCNC(=O)/C=C/C(=O)NCCCCCCN=C(N)N | 17 | 
10 | CC(C)(C(=O)NCCCCCCN=C(N)N)C(=O)NCCCCNCCCN | 15 | 
11 | CCC(C(=O)NCCCCCCN=C(N)N)C(=O)NCCCCNCCCN (configuration not stated) | 19 | 
12 | NCCCNCCCCNC(=O)NCCC(=O)NCCCCCCN=C(N)N | 15 | 
13 | NCCCNCCCCNC(=O)C(F)C(=O)NCCCCCCN=C(N)N (configuration not stated) | 60 | Mean survival (Mus musculus [2]): 18 days
14 | NCCCNCCCCNC(=O)C(O)CC(=O)NCCCCCCN=C(N)N (configuration not stated) | 15 | 
15 | NCCCNCCCCNC(=O)CNC(=O)NCCCCCCN=C(N)N | 24 | 
16 | NCCCNCCCCNC(=O)OCCC(=O)NCCCCCCN=C(N)N | 13 | 
17 | NCCCNCCCCNC(=O)C(Cc1ccccc1)C(=O)NCCCCCCN=C(N)N (configuration not stated) | 16 | 
18 | NCCCNCCCCNC(=O)OCCNCCCCCCN=C(N)N | 34 | 
19 | NCCCNCCCCNC(=O)C(=O)NCCCCCCN=C(N)N | 34 | Mean survival (Rattus norvegicus [3]): 12 days; Mean survival (Mus musculus [2]): 53 days
20 | CC(C(=O)NCCCCCCN=C(N)N)C(=O)NCCCCNCCCN (configuration not stated) | 16 | 
21 | NCCCNCCCCC(=O)NCC(=O)NCCCCCCN=C(N)N | 22 | 

Row | SMILES | Mean survival (Mus musculus [1]) [days] | further results
22 | NCCCNCCCCCC(=O)NCC(=O)NCCCCCCN=C(N)N | 18 | 
23 | NCCCNCCCCNC(=O)C(O)C(=O)NCCCCCCN=C(N)N (configuration not stated) | 53 | Mean survival (Rattus norvegicus [3]): 33 days; Mean survival (Mus musculus [2]): 12 days
24 | NCCCNCCCCNC(=O)CCC(=O)NCCCCCCN=C(N)N | 16 | 
25 | NCCCNCCCCNC(=O)C(N)C(=O)NCCCCCCN=C(N)N (configuration not stated) | 16 | 
26 | NCCCNCCCCNC(=O)C(CO)(CO)C(=O)NCCCCCCN=C(N)N | 17 | 
27 | CN(CCCCCCN=C(N)N)C(=O)COC(=O)NCCCCNCCCN | 14 | 
28 | CC(=O)NC(C(=O)NCCCCCCN=C(N)N)C(=O)NCCCCNCCCN (configuration not stated) | 16 | 
29 | NCCCNCCCCNC(=O)C(OCc1ccccc1)C(=O)NCCCCCCN=C(N)N (configuration not stated) | 14 | 
30 | NCCCNCCCCNC(=O)CC(=O)NCCCCCCN=C(N)N | 52 | Mean survival (Rattus norvegicus [3]): 9 days; Mean survival (Mus musculus [2]): 53 days
31 | NCCCNCCCCNC(=O)CCCC(=O)NCCCCCCN=C(N)N | 15 | 
32 | N=C(N)NCCCCCCNC(=O)COC(=O)NCCCCNCCCN [TRESPERIMUS] | 58 | Mean survival (Rattus norvegicus [3]): 54 days; Mean survival (Mus musculus [2]): 46 days
33 | NCCCNCCCCNC(=O)COC(=O)NCCCCCCN=C(N)N | 13 | 
34 | NCCCNCCCCNC(=O)NCC(=O)NCCCCCCN=C(N)N | 48 | Mean survival (Mus musculus [2]): 42 days; Mean survival (Rattus norvegicus [4]): 12 days
35 | NCCCNCCCCNC(=O)CCCCCCCCCN=C(N)N | 16 | 
36 | COC(C(=O)NCCCCCCN=C(N)N)C(=O)NCCCCNCCCN (configuration not stated) | 55 | Mean survival (Mus musculus [2]): 27 days
37 | NCCCNCCCCNC(=O)C(C(=O)NCCCCCCN=C(N)N)c1ccccc1 (configuration not stated) | 19 | 
38 | NCCCNCCCCNCCC(=O)NCCCCCCN=C(N)N | 13 | 
39 | CN(CC(=O)NCCCCCCN=C(N)N)C(=O)NCCCCNCCCN | 17 | 
40 | NCCCNCCCCNC(=O)SCC(=O)NCCCCCCN=C(N)N | 17 | 
41 | NCCCNCCCCOC(=O)NCC(=O)NCCCCCCN=C(N)N | 48 | Mean survival (Mus musculus [2]): 55 days
